Laboratory results taken from ChEMBL document CHEMBL1130166, “Synthesis and pharmacological characterization of 3-[2-((3aR,9bR)-cis-6-methoxy-2,3,3a,4,5,9b-hexahydro-1H-benz[e] isoindol-2-yl)ethyl]pyrido-[3',4':4,5]thieno[3,2-d]pyrimidine-2,4 (1H,3H)-dione (A-131701): a uroselective alpha 1A adrenoceptor antagonist for the symptomatic treatment of benign …” (J Med Chem, 1997).

Columns and labels:
[1] = target: T1, Alpha-2A adrenergic receptor (Homo sapiens, UniProt P08913); test: Binding affinity against human adrenergic receptor subtype Alpha-2A adrenergic receptor using [3H]rauwolscine as radioligand
T1 sequence (P08913 whole entry): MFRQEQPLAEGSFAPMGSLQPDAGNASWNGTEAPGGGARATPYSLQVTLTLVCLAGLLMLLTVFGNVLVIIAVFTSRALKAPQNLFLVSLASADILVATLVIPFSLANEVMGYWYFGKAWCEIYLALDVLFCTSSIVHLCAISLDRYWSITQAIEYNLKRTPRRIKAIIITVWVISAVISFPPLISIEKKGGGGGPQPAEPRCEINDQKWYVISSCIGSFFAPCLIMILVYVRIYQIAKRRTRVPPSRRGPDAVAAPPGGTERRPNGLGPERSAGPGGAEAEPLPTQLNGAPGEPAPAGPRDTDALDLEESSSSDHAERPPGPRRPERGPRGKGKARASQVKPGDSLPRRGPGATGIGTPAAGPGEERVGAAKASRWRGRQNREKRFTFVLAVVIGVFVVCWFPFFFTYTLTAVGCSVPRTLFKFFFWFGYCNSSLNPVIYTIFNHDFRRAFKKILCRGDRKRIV

[2] = target: T2, Alpha-2B adrenergic receptor (Rattus norvegicus, UniProt P19328); test: Binding affinity against rat Alpha-2B adrenergic receptor using [3H]rauwolscine as radioligand
T2 sequence (P19328 whole entry): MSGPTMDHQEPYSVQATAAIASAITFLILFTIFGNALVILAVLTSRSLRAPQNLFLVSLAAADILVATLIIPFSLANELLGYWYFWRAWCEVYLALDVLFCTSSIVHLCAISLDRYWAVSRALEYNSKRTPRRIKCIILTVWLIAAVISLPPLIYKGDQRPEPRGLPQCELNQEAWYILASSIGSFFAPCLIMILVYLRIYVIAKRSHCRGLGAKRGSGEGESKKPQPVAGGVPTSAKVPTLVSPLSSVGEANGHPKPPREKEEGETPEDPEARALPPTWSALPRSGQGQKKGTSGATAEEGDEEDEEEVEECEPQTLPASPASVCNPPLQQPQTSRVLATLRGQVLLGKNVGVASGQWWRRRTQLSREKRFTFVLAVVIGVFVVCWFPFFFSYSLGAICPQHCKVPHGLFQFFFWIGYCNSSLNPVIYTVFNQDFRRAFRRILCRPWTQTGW

[3] = target: T3, Alpha-1D adrenergic receptor (Homo sapiens, UniProt P25100); test: Binding affinity against human adrenergic receptor subtype Alpha-1D adrenergic receptor using [3H]prazosin as radioligand
T3 sequence (P25100 whole entry): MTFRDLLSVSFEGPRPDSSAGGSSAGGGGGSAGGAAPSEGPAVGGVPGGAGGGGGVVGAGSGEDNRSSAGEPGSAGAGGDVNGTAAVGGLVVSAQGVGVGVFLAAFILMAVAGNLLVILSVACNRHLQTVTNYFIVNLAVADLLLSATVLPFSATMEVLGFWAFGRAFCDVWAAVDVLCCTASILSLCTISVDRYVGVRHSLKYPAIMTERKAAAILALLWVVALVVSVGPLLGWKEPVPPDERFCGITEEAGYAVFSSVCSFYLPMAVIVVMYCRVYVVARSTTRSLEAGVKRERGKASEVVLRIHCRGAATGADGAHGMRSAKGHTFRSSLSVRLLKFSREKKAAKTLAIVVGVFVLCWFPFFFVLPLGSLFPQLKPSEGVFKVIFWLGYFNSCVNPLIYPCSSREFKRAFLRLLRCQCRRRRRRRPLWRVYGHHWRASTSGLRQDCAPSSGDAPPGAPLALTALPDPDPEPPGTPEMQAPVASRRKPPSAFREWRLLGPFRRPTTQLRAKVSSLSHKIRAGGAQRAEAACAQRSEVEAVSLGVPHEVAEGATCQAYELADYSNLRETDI

Rattus norvegicus = test: Compound was tested for selectivity in a challenge spontaneously hypertensive rat (SHR) model using an ascending iv dose paradigm
[4] = target: T4, 5-hydroxytryptamine receptor 1F (Rattus norvegicus, UniProt P30940); test: Binding affinity against 5-hydroxytryptamine 1 receptor using [3H]5-HT as radioligand
T4 sequence (P30940 whole entry): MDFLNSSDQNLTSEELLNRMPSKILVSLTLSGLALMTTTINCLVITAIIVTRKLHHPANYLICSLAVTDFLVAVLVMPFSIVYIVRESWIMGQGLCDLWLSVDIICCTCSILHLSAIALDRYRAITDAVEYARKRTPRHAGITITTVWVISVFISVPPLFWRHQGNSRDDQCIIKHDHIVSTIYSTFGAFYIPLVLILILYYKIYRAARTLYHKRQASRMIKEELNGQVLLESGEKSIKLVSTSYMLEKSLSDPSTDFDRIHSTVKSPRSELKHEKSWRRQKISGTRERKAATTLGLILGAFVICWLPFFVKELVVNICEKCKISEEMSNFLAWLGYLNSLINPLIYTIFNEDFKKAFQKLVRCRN

[5] = target: 5-hydroxytryptamine receptor 2A (Bos taurus, UniProt Q75Z89); test: Binding affinity against 5-hydroxytryptamine 2 receptor using [3H]ketanserin as radioligand
Sequence of 5-hydroxytryptamine receptor 2A (Q75Z89 whole entry): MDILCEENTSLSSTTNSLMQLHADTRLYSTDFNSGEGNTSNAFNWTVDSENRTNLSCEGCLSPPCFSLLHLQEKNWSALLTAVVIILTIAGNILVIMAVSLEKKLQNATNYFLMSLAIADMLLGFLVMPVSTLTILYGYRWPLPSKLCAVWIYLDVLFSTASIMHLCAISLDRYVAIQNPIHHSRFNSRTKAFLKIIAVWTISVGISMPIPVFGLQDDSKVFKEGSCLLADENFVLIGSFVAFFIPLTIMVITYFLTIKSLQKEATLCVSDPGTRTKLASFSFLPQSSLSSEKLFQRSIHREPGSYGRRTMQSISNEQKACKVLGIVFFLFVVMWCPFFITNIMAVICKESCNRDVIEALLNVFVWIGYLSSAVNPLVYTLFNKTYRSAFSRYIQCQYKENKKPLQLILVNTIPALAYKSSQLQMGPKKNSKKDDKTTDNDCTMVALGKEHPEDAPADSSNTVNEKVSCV

[6] = target: T5, Alpha-1D adrenergic receptor (Rattus norvegicus, UniProt P23944); test: In vitro antagonism against Alpha-1D adrenergic receptor using phenylephrine (PE) challenge in rat aorta; type: functional, tissue-based; conditions: read-out: pA2 (converted)
T5 sequence (P23944 whole entry): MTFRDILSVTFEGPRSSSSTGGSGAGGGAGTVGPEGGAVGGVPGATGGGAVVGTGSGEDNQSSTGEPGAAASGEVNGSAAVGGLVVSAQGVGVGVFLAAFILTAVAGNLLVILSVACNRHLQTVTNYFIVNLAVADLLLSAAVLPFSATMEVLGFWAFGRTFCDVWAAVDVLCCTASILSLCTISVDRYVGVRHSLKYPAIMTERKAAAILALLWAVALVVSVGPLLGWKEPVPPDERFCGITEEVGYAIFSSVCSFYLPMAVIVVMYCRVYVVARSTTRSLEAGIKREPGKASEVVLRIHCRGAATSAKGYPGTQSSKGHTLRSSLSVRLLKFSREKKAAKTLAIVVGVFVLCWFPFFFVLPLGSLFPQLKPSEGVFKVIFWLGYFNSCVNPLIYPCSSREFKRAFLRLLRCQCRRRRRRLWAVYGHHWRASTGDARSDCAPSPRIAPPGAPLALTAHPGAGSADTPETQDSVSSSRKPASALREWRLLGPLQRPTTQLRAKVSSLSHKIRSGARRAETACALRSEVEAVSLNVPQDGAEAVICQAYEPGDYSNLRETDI
How it was run: (§1)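 Agonist concentration-response curves were run on the isolated tissue, then repeated in the presence of increasing concentrations of antagonist. pA2 was obtained by Schild analysis.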

[7] = target: T6, Alpha-1B adrenergic receptor (Rattus norvegicus, UniProt P15823); test: In vitro antagonism against Alpha-1B adrenergic receptor using phenylephrine (PE) challenge in rat spleen; type: functional, tissue-based; conditions: read-out: pA2 (converted); how it was run: as §1
T6 sequence (P15823 whole entry): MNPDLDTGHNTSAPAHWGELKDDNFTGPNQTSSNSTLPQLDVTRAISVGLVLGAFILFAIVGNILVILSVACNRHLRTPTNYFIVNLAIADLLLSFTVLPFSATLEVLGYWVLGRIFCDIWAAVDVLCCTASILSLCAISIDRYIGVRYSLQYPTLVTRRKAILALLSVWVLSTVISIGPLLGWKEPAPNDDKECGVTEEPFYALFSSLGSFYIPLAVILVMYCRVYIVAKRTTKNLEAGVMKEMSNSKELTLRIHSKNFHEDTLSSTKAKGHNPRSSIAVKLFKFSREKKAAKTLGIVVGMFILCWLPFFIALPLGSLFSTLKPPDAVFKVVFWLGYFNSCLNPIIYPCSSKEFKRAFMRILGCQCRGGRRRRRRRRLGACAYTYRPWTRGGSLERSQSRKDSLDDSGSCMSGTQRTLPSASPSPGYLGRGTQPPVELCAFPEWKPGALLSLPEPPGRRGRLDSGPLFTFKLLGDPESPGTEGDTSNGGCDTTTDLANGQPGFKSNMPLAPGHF

[8] = target: Beta-1 adrenergic receptor (Homo sapiens, UniProt P08588); test: Binding affinity against Beta-1 adrenergic receptor using [3H]DHA as radioligand
Sequence of Beta-1 adrenergic receptor (P08588 whole entry): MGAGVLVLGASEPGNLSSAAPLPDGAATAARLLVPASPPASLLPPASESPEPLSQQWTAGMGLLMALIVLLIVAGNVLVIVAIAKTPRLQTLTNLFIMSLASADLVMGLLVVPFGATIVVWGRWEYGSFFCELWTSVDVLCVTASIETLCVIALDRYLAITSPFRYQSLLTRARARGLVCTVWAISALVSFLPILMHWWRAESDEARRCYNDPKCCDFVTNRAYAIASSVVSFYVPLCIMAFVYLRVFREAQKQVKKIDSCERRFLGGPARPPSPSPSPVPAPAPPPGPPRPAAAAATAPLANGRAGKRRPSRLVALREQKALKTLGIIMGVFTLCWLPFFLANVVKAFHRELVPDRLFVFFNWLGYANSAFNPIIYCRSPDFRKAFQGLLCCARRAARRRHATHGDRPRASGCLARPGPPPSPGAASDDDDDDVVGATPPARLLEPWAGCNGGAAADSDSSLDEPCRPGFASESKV

[9] = target: T7, Alpha-1B adrenergic receptor (Homo sapiens, UniProt P35368); test: Binding affinity against human adrenergic receptor subtype Alpha-1B adrenergic receptor using [3H]prazosin as radioligand
T7 sequence (P35368 whole entry): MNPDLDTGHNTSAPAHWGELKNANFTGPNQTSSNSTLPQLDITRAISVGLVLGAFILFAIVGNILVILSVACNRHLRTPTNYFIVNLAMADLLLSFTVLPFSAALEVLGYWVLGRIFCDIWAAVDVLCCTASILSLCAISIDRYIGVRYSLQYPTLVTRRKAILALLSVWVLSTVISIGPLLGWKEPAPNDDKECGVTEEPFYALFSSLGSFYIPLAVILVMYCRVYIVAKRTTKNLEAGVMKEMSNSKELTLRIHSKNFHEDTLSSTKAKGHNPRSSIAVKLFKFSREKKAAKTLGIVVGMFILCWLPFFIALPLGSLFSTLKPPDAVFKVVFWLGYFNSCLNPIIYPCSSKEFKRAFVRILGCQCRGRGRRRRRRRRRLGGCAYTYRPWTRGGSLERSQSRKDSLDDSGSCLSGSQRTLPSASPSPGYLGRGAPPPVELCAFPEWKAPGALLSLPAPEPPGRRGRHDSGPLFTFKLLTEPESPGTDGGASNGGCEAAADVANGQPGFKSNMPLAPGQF

[10] = target: T8, Alpha-2C adrenergic receptor (Homo sapiens, UniProt P18825); test: Binding affinity against human Alpha-2C adrenergic receptor using [3H]rauwolscine as radioligand
T8 sequence (P18825 whole entry): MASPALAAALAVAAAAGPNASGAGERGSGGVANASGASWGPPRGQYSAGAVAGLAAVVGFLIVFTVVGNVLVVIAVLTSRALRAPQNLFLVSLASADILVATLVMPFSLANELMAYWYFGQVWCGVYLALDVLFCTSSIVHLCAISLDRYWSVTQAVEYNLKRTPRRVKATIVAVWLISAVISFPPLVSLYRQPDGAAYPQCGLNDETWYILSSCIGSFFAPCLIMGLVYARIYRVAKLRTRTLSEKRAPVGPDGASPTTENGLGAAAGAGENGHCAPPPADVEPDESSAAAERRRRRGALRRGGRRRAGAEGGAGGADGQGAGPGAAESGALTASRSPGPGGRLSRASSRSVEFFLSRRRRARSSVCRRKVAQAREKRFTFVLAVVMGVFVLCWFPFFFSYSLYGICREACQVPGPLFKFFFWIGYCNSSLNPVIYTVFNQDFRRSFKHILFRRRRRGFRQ

[11] = target: Beta-2 adrenergic receptor (Homo sapiens, UniProt P07550); test: Binding affinity against adrenergic receptor subtype Beta-2 adrenergic receptor using [3H]DHA as radioligand
Sequence of Beta-2 adrenergic receptor (P07550 whole entry): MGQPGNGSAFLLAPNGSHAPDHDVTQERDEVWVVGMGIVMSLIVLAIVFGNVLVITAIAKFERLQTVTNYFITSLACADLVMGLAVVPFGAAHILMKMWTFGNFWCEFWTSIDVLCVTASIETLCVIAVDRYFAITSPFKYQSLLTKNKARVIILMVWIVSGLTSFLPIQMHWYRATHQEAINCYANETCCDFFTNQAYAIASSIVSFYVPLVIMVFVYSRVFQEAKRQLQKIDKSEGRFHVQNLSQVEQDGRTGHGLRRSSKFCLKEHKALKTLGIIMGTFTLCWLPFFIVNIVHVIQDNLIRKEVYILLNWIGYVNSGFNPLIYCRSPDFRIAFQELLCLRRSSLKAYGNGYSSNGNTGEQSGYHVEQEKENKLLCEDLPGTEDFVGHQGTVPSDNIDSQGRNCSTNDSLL

D(1A) dopamine receptor = D(1A) dopamine receptor (Mus musculus, UniProt Q61616); test: Binding affinity against Dopamine receptor D1 using [3H]SCH-23390 as radioligand
Sequence of D(1A) dopamine receptor (Q61616 whole entry): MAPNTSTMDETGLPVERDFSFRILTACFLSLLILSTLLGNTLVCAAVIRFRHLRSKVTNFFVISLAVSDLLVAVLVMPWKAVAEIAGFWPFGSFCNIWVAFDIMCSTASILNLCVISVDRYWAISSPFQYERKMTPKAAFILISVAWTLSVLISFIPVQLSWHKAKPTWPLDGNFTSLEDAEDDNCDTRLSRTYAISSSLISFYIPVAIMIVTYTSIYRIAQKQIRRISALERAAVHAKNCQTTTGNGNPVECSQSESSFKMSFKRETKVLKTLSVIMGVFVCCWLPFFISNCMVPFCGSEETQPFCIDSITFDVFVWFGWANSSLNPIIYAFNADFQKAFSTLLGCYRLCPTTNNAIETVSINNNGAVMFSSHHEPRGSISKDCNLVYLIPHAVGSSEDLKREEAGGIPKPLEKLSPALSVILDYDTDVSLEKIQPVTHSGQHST

D(2) dopamine receptor = D(2) dopamine receptor (Homo sapiens, UniProt P14416); test: Binding affinity against Dopamine receptor D2 using [3H]spiroperidol as radioligand
Sequence of D(2) dopamine receptor (P14416 whole entry): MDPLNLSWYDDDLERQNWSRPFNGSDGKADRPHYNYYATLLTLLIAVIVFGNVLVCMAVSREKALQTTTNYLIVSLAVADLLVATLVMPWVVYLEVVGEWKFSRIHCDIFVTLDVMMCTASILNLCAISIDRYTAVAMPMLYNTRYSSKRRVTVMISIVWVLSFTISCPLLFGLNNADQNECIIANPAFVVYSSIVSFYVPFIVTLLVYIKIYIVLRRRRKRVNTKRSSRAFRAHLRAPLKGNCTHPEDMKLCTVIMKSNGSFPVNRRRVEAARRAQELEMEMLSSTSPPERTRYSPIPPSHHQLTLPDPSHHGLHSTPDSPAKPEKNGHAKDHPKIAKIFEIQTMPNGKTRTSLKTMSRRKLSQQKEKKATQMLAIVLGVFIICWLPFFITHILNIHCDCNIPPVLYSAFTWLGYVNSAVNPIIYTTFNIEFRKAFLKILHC

| Compound | Ki [1] [nM] | Ki [2] [nM] | Ki [3] [nM] | pED50 (Rattus norvegicus) | Ki [4] [nM] | Ki [5] [nM] | Kb [6] [nM] | Kb [7] [nM] | Ki [8] [nM] | Ki [9] [nM] | Ki [10] [nM] | Ki [11] [nM] | Ki (D(1A) dopamine receptor) [nM] | Ki (D(2) dopamine receptor) [nM] |
| --- | --- | --- | --- | --- | --- | --- | --- | --- | --- | --- | --- | --- | --- | --- |
| COc1cc2nc(N3CCN(C(=O)C4CCCO4)CC3)nc(N)c2cc1OC (stereo not given) [TERAZOSIN] | 1500 | 7.7 | 0.85 | 6.64 | – | – | – | – | – | – | – | – | – | – |
| COc1cccc2c1CC[C@H]1CN(CCn3c(=O)[nH]c4c(sc5cccnc54)c3=O)C[C@@H]21 | 94.9 | 13.1 | 0.97 | 5.33 | 3380 | 83 | 0.776 | 12.9 | 10600 | 6.95 | 16.6 | 3870 | 717 | 19.7 |
| CCOc1ccccc1OCCN[C@H](C)Cc1ccc(OC)c(S(N)(=O)=O)c1 [TAMSULOSIN] | 13.4 | 6.8 | 0.058 | 7.33 | – | – | – | 0.204 | – | 0.61 | 7.9 | – | – | – |
